Data: ChEMBL document CHEMBL1154780, “Synthesis of new linear guanidines and macrocyclic amidinourea derivatives endowed with high antifungal activity against Candida spp. and Aspergillus spp” (J Med Chem, 2009)
Values after ≈ are worked out from the molar mass of the structure shown.

Key:
[1] = tested on: Candida albicans; assay: Anticandidal activity against Candida albicans 53T after 24 hrs by spectrophotometry; format: functional
[2] = tested on: Candida tropicalis; assay: Anticandidal activity against Candida tropicalis 86E after 24 hrs by spectrophotometry; format: functional
[3] = tested on: Candida albicans; assay: Anticandidal activity against Candida albicans 4T after 24 hrs by spectrophotometry; format: functional
[4] = tested on: Pichia kudriavzevii; assay: Anticandidal activity against Candida krusei ATCC 14243 after 24 hrs by spectrophotometry; format: functional; details: ATCC 14243, 24 h
[5] = tested on: Candida albicans; assay: Anticandidal activity against Candida albicans 15T after 24 hrs by spectrophotometry; format: functional
[6] = tested on: Candida parapsilosis; assay: Anticandidal activity against Candida parapsilosis 64E after 24 hrs by spectrophotometry; format: functional; details: Lodderomyces parapsilosis
[7] = tested on: Candida parapsilosis; assay: Anticandidal activity against Candida parapsilosis 81E after 24 hrs by spectrophotometry; format: functional; details: Lodderomyces parapsilosis
[8] = tested on: Candida parapsilosis; assay: Anticandidal activity against Candida parapsilosis ATCC 34136 after 24 hrs by spectrophotometry; format: functional; details: Lodderomyces parapsilosis, ATCC 34136, 24 h
[9] = tested on: Candida albicans; assay: Anticandidal activity against Candida albicans ATCC 60193 after 24 hrs by spectrophotometry; format: functional; details: ATCC 60193, 24 h
[10] = tested on: Pichia kudriavzevii; assay: Anticandidal activity against Candida krusei 193T after 24 hrs by spectrophotometry; format: functional
[11] = tested on: Nakaseomyces glabratus; assay: Anticandidal activity against Candida glabrata 70E after 24 hrs by spectrophotometry; format: functional
[12] = Cytotoxicity against human lymphocytes at 40 uM; format: cell-based; details: lymphocyte
In short: (§1)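 Human lymphocytes exposed to compound at concentrations between 0 and 50 μM, at both 25 and 37 °C; read-out is percent cell viability.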

[13] = tested on: Aspergillus fumigatus; assay: Antifungal activity against Aspergillus fumigatus isolated from patient bronchoalveolar lavage fluid after 48 hrs by broth microdilution method; format: functional; details: Lung
[14] = Therapeutic index, ratio of drug level reducing 50% viability of human lymphocytes at 25 degC to MIC50 for Candida sp.
[15] = Cytotoxicity against human lymphocytes assessed as cell viability up to 30 uM; format: cell-based, Lymphocyte; details: read-out: Activity; in short: as §1
[16] = Cytotoxicity against human lymphocytes at 50 uM; format: cell-based; details: lymphocyte; in short: as §1
[17] = tested on: Aspergillus versicolor; assay: Antifungal activity against Aspergillus versicolor isolated from patient sputum after 48 hrs by broth microdilution method; format: functional
[18] = tested on: Aspergillus niger; assay: Antifungal activity against Aspergillus niger isolated from patient nasal swab after 48 hrs by broth microdilution method; format: functional
[19] = tested on: Aspergillus niger; assay: Antifungal activity against Aspergillus niger isolated from patient sputum after 48 hrs by broth microdilution method; format: functional
[20] = tested on: Aspergillus versicolor; assay: Antifungal activity against Aspergillus versicolor isolated from patient skin after 48 hrs by broth microdilution method; format: functional
[21] = tested on: Aspergillus terreus; assay: Antifungal activity against Aspergillus terreus isolated from patient bronchoalveolar lavage fluid after 48 hrs by broth microdilution method; format: functional; details: Lung
[22] = Therapeutic index, ratio of drug level reducing 50% viability of human lymphocytes at 37 degC to MIC50 for Candida sp.
In short: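 Index is the lymphocyte concentration giving 50% viability at 37 °C divided by MIC50 for each Candida species; lymphocytes were exposed to 0–50 μM.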

[23] = tested on: Aspergillus flavus; assay: Antifungal activity against Aspergillus flavus isolated from patient sputum after 48 hrs by broth microdilution method; format: functional
[24] = tested on: Aspergillus fumigatus; assay: Antifungal activity against Aspergillus fumigatus isolated from patient sputum after 48 hrs by broth microdilution method; format: functional

Row | Compound | MIC [1] [µM] | MIC [2] [µM] | MIC [3] [µM] | MIC [4] [µM] | MIC [5] [µM] | MIC [6] [µM] | MIC [7] [µM] | MIC [8] [µM] | MIC [9] [µM] | MIC [10] [µM] | MIC [11] [µM] | other results
1 | C#CCNC(=N)NCCCCCCCCN1CCCCCCCCNC(=N)NC1=O | 5 (≈ 2.1 µg/mL) | 5 (≈ 2.1 µg/mL) | 80 (≈ 33.6 µg/mL) | 80 (≈ 33.6 µg/mL) | 2.5 (≈ 1.05 µg/mL) | 40 (≈ 16.8 µg/mL) | 80 (≈ 33.6 µg/mL) | 40 (≈ 16.8 µg/mL) | 2.5 (≈ 1.05 µg/mL) | 40 (≈ 16.8 µg/mL) | 80 (≈ 33.6 µg/mL) | 
2 | N=C(NCCCCCCCCN1CCCCCCCCNC(=N)NC1=O)NCc1ccccc1 | 2.5 (≈ 1.18 µg/mL) | 2.5 (≈ 1.18 µg/mL) | 2.5 (≈ 1.18 µg/mL) | 20 (≈ 9.43 µg/mL) | 5 (≈ 2.36 µg/mL) | 20 (≈ 9.43 µg/mL) | 20 (≈ 9.43 µg/mL) | 80 (≈ 37.7 µg/mL) | 2.5 (≈ 1.18 µg/mL) | 10 (≈ 4.72 µg/mL) | 40 (≈ 18.9 µg/mL) | 
3 | N=C(N)NCCCCCCCCNCCCCCCCCNC(=N)NCC1CC1 | 10 (≈ 4.1 µg/mL) | 5 (≈ 2.05 µg/mL) | 10 (≈ 4.1 µg/mL) | 5 (≈ 2.05 µg/mL) | 20 (≈ 8.19 µg/mL) | 5 (≈ 2.05 µg/mL) | 20 (≈ 8.19 µg/mL) | 80 (≈ 32.8 µg/mL) | 20 (≈ 8.19 µg/mL) | 10 (≈ 4.1 µg/mL) | 20 (≈ 8.19 µg/mL) | 
4 | N=C(N)NCCCCCCCCN(CCCCCCCCNC(=N)N)C(=N)N | 20 (≈ 7.95 µg/mL) | 1.25 (≈ 0.497 µg/mL) | 5 (≈ 1.99 µg/mL) | 10 (≈ 3.98 µg/mL) | 10 (≈ 3.98 µg/mL) | > 80 | > 80 | > 80 | 5 (≈ 1.99 µg/mL) | 40 (≈ 15.9 µg/mL) | > 80 | 
5 | C/C=C/CNC(=N)NCCCCCCCCN1CCCCCCCCNC(=N)NC1=O | 2.5 (≈ 1.09 µg/mL) | 1.25 (≈ 0.545 µg/mL) | 1.25 (≈ 0.545 µg/mL) | 5 (≈ 2.18 µg/mL) | 1.25 (≈ 0.545 µg/mL) | 5 (≈ 2.18 µg/mL) | 5 (≈ 2.18 µg/mL) | 5 (≈ 2.18 µg/mL) | 2.5 (≈ 1.09 µg/mL) | 5 (≈ 2.18 µg/mL) | 20 (≈ 8.71 µg/mL) | Activity [12]: 78%; MIC [13]: 36 µM (≈ 15.7 µg/mL); Ratio [14]: 2.4; viability [15]: 100%; Activity [16]: 43%; MIC [17]: 18 µM (≈ 7.84 µg/mL); MIC [18]: 18 µM (≈ 7.84 µg/mL); MIC [19]: 18 µM (≈ 7.84 µg/mL); MIC [20]: 4 µM (≈ 1.74 µg/mL); MIC [21]: 73 µM (≈ 31.8 µg/mL); Ratio [22]: 1.9; MIC [23]: 36 µM (≈ 15.7 µg/mL); MIC [24]: 73 µM (≈ 31.8 µg/mL)
6 | CC(C)=CCNC(=N)NCCCCCCCCNCCCCCCCCNC(=N)N | 80 (≈ 33.9 µg/mL) | 20 (≈ 8.47 µg/mL) | 80 (≈ 33.9 µg/mL) | 40 (≈ 16.9 µg/mL) | 40 (≈ 16.9 µg/mL) | > 80 | 40 (≈ 16.9 µg/mL) | > 80 | 80 (≈ 33.9 µg/mL) | 20 (≈ 8.47 µg/mL) | 80 (≈ 33.9 µg/mL) | 
7 | C[C@@H]1[C@H](O)[C@@H](C)/C=C/C=C/C=C/C=C/C=C/C=C/C=C/[C@H](O[C@@H]2O[C@H](C)[C@@H](O)[C@H](N)[C@@H]2O)C[C@@H]2O[C@](O)(C[C@@H](O)C[C@@H](O)[C@H](O)CC[C@@H](O)C[C@@H](O)CC(=O)O[C@H]1C)C[C@H](O)[C@H]2C(=O)O [AMPHOTERICIN B] |  |  |  |  |  |  |  |  |  |  |  | MIC [13]: 0.27 µM (≈ 0.25 µg/mL); MIC [17]: 0.54 µM (≈ 0.499 µg/mL); MIC [18]: 0.135 µM (≈ 0.125 µg/mL); MIC [19]: 0.27 µM (≈ 0.25 µg/mL); MIC [20]: 0.135 µM (≈ 0.125 µg/mL); MIC [21]: 1 µM (≈ 0.924 µg/mL); MIC [23]: 2.1 µM (≈ 1.94 µg/mL); MIC [24]: 0.135 µM (≈ 0.125 µg/mL)
8 | C=C(C)CNC(=N)NCCCCCCCCN1CCCCCCCCNC(=N)NC1=O | 40 (≈ 17.4 µg/mL) | 40 (≈ 17.4 µg/mL) | 40 (≈ 17.4 µg/mL) | 40 (≈ 17.4 µg/mL) | 20 (≈ 8.71 µg/mL) | > 80 | > 80 | > 80 | 20 (≈ 8.71 µg/mL) | 80 (≈ 34.9 µg/mL) | 80 (≈ 34.9 µg/mL) | 
9 | N=C(N)NCCCCCCCCNCCCCCCCCNC(=N)N [IMINOCTADIENE] | 40 (≈ 14.2 µg/mL) | 1.25 (≈ 0.444 µg/mL) | 80 (≈ 28.4 µg/mL) | 20 (≈ 7.11 µg/mL) | 80 (≈ 28.4 µg/mL) | 40 (≈ 14.2 µg/mL) | 20 (≈ 7.11 µg/mL) | > 80 | 80 (≈ 28.4 µg/mL) | 20 (≈ 7.11 µg/mL) | 40 (≈ 14.2 µg/mL) | 
10 | CCC(C)n1ncn(-c2ccc(N3CCN(c4ccc(OCC5COC(Cn6cncn6)(c6ccc(Cl)cc6Cl)O5)cc4)CC3)cc2)c1=O (stereo not given) [ITRACONAZOLE] |  |  |  |  |  |  |  |  |  |  |  | MIC [13]: 0.04 µM (≈ 0.0282 µg/mL); MIC [17]: 0.02 µM (≈ 0.0141 µg/mL); MIC [18]: 0.35 µM (≈ 0.247 µg/mL); MIC [19]: 0.35 µM (≈ 0.247 µg/mL); MIC [20]: 0.35 µM (≈ 0.247 µg/mL); MIC [21]: 0.35 µM (≈ 0.247 µg/mL); MIC [23]: 0.04 µM (≈ 0.0282 µg/mL); MIC [24]: 0.35 µM (≈ 0.247 µg/mL)
11 | CC(C)=CCNC(=N)NCCCCCCCCNCCCCCCCCNC(=N)NCC=C(C)C | 80 (≈ 39.3 µg/mL) | > 80 | 80 (≈ 39.3 µg/mL) | 40 (≈ 19.7 µg/mL) | > 80 | > 80 | > 80 | > 80 | > 80 | 80 (≈ 39.3 µg/mL) | > 80 | 
12 | CC(C)=CCNC(=N)NCCCCCCCCN1CCCCCCCCNC(=N)NC1=O | 20 (≈ 8.99 µg/mL) | 20 (≈ 8.99 µg/mL) | 20 (≈ 8.99 µg/mL) | 10 (≈ 4.5 µg/mL) | 20 (≈ 8.99 µg/mL) | > 80 | 40 (≈ 18 µg/mL) | > 80 | 40 (≈ 18 µg/mL) | 20 (≈ 8.99 µg/mL) | 80 (≈ 36 µg/mL) | 
13 | OC(Cn1cncn1)(Cn1cncn1)c1ccc(F)cc1F [FLUCONAZOLE] | 418 (≈ 128 µg/mL) | 52 (≈ 15.9 µg/mL) | 209 (≈ 64 µg/mL) | 209 (≈ 64 µg/mL) | 209 (≈ 64 µg/mL) | 32 (≈ 9.8 µg/mL) | 13 (≈ 3.98 µg/mL) | 6.5 (≈ 1.99 µg/mL) | 0.8 (≈ 0.245 µg/mL) | 418 (≈ 128 µg/mL) | 209 (≈ 64 µg/mL) | 
